# pKd: −log10 of the molar value. Read-outs that look alike come from different tables or passages of the source.
# Columns and labels:
# [1] = cited from earlier work
# [2] = in situ brain perfusion; cited from earlier work
# [3] = system: bovine brain capillary endothelial cell monolayers; details: cited from earlier work
# endothelial cells = assay: Endothelial cells exposed to Angiopep-2; assay type: cell-based; details: data not shown
# [4] = after in situ perfusion; cited from earlier work
# [5] = Immunohistochemical detection of Angiopep-2 in brain with anti-Angiopep-2 pAb; details: mice, 20 mg/kg tail vein, 60 min uptake, cold saline perfusion
# LRP-1 (Homo sapiens) [6] = molecular target: LRP-1 (Homo sapiens) (UniProt Q07954); details: cited from earlier work
# LRP-1 (Homo sapiens) [7] = molecular target: LRP-1 (Homo sapiens) (UniProt Q07954); details: cited from earlier work; remark: listed apart in the source
# RBE4 cells = assay: [125I]-Angiopep-2 uptake assay in brain endothelial cells; assay type: cell-based, rat; details: [125I]-Angiopep-2 100 nM; poly-L-lysine 350 μg/ml, protamine 40 μg/ml
# Procedure, shortened: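 RBE4 brain endothelial cells were grown on collagen I in α-MEM/Ham's F-12 (1:1) with 10% heat-inactivated FCS, G418 and bFGF, seeded at 5 × 10⁴ cells/well and fed 3 days. Subconfluent cells in Ringer/HEPES pH 7.4 took up the tracer for 2 min at 37°C with a polycation, ± unlabelled peptide. Cells were lysed in 0.3 M NaOH and gamma counted, with unlabelled-cell background subtracted, in quadruplicate.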
# LRP-1 = details: read-out: Affinity for LRP-1; in other cell types; cited from earlier work
# Sequence of LRP-1 (Homo sapiens) (Q07954 20-4544): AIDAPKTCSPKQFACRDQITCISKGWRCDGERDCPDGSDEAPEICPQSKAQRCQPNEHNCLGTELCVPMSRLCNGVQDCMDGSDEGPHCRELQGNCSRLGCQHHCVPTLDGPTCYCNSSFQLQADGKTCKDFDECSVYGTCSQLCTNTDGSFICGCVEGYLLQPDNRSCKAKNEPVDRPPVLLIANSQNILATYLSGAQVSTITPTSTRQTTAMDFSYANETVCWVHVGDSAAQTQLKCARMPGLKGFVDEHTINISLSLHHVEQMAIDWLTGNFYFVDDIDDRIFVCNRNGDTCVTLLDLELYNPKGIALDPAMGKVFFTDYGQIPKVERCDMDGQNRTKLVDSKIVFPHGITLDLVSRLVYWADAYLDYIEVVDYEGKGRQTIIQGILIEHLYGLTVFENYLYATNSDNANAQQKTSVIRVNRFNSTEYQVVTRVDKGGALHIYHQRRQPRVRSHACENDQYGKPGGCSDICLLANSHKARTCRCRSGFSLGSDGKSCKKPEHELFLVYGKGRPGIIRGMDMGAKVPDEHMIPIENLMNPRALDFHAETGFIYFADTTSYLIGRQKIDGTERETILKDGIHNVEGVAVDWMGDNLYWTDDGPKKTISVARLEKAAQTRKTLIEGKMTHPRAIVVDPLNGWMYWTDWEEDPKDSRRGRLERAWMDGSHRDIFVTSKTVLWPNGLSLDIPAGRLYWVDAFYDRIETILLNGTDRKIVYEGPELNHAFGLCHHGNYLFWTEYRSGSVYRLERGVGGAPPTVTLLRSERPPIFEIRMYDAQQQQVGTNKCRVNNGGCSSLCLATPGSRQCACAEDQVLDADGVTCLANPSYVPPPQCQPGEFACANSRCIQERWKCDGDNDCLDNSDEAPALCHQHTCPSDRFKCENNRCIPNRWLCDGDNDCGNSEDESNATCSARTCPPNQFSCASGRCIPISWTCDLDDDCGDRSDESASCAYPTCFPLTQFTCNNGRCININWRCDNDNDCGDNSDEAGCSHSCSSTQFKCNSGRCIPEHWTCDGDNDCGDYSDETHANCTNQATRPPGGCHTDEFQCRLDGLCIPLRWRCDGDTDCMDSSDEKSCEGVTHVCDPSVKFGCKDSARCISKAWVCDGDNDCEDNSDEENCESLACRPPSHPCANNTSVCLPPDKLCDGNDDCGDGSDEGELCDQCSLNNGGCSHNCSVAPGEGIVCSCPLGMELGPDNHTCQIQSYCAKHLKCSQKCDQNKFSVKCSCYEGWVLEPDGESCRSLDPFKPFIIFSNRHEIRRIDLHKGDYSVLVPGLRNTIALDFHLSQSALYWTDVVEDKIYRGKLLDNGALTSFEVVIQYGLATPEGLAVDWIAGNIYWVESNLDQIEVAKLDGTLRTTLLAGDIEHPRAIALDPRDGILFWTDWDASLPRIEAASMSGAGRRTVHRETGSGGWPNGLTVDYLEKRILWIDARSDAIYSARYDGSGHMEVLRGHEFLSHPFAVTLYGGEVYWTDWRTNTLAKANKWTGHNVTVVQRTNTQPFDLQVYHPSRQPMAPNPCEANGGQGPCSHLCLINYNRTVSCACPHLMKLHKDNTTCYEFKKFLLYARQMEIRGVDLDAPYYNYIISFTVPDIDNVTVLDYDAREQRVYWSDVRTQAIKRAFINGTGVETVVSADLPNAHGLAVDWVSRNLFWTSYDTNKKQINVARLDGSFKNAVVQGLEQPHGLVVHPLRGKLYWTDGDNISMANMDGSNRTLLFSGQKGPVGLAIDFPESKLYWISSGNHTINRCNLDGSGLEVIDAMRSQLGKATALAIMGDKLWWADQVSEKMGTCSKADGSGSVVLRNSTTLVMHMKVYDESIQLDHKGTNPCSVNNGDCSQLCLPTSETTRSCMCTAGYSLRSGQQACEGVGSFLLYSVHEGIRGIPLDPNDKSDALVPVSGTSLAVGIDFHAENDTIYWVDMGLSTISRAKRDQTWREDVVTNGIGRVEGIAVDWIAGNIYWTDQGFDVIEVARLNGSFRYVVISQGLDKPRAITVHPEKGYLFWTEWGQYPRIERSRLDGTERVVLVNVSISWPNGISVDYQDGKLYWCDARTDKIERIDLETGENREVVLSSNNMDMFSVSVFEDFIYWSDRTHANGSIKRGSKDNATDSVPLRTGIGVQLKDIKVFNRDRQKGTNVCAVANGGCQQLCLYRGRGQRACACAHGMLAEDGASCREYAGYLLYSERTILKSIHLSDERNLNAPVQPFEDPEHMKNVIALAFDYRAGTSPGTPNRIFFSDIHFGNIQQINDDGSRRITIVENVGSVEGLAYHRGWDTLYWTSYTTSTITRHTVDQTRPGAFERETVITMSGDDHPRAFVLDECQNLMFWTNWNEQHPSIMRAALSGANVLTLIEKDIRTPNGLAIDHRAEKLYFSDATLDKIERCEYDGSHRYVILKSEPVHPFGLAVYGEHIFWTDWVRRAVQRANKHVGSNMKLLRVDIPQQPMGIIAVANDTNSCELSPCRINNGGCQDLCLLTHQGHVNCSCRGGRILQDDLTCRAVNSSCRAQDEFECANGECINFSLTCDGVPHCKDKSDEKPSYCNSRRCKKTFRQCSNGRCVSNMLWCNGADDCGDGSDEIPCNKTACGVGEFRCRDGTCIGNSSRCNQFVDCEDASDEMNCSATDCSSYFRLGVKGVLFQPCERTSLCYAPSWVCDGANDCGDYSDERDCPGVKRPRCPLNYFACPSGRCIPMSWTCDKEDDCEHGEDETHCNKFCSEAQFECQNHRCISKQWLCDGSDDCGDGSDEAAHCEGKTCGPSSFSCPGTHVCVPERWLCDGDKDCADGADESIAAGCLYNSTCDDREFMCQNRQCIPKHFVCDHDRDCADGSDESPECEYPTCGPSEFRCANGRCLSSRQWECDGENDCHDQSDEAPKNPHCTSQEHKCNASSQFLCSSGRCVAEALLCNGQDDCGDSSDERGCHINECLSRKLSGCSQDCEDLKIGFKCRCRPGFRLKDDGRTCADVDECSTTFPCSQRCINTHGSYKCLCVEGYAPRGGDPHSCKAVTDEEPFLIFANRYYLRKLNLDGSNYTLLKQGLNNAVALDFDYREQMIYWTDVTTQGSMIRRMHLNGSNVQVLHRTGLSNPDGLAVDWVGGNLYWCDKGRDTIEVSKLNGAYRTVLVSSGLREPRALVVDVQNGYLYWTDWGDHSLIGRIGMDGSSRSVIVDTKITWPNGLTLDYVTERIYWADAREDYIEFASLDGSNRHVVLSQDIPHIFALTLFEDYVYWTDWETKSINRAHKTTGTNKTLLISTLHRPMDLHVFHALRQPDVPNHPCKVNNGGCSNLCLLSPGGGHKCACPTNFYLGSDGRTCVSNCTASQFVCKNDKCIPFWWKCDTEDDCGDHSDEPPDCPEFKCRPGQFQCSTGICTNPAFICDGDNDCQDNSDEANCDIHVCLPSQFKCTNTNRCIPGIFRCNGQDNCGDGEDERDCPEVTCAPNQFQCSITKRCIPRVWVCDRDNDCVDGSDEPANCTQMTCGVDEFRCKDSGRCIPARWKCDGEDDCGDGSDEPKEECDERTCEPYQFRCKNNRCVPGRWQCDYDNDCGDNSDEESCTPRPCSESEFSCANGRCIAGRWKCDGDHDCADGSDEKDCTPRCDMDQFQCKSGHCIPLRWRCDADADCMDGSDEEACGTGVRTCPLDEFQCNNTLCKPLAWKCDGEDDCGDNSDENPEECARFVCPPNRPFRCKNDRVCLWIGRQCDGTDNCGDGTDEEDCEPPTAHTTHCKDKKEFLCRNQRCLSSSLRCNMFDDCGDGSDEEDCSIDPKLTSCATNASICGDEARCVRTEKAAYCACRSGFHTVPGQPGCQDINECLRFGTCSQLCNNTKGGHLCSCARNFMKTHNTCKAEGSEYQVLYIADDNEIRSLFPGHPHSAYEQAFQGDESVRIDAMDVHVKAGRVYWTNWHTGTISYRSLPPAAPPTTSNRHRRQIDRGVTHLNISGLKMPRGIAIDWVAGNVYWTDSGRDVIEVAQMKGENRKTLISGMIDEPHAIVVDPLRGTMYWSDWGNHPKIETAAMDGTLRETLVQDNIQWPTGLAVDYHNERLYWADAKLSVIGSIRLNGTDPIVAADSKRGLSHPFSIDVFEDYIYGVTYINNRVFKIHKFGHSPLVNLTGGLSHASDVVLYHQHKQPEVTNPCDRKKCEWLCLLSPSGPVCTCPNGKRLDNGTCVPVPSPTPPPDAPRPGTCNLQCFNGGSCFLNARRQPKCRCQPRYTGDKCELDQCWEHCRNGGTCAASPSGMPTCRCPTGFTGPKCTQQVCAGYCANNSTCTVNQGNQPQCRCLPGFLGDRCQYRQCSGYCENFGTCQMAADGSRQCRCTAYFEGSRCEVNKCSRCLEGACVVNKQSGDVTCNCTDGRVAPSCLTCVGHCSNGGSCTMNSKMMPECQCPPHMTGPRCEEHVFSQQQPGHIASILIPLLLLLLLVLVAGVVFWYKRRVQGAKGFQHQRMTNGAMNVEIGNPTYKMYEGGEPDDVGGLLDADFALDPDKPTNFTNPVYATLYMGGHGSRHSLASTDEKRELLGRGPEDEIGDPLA
# Sequence of receptor-associated protein (RAP) (P30533 35-357): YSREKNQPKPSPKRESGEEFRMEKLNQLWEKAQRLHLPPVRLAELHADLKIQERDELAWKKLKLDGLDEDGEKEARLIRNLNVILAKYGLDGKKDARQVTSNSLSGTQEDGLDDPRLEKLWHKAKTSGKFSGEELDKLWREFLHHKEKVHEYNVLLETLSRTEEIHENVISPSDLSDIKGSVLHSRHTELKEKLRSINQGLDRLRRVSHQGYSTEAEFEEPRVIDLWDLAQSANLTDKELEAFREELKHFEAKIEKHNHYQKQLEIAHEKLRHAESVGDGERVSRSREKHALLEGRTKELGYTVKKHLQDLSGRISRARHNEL
substance,measurement,setting,value
Cy5.5,Passage of free dye across the BBB,[1],does not cross the BBB
TFFYGGSRGKRNNFKTEEY [Angiopep-2],Permeability of the BBB to inulin in the presence of Angiopep-2,[2],unaffected
same,In vitro BBB transcytosis,[3],high BBB transcytosis in vitro
same,Effect of exposure to Angiopep-2 on endothelial cells,endothelial cells,unaffected
same,Apparent distribution volume in brain parenchyma vs transferrin,[4],greater apparent distribution volume in brain parenchyma than transferrin
same,Immunohistochemical detection in brain after IV bolus injection,[5],present in the brain parenchyma
α2-macroglobulin (from UniProt P01023),pKd,LRP-1 (Homo sapiens) [6],8.70
receptor-associated protein (RAP) (from UniProt P30533),pKd,LRP-1 (Homo sapiens) [7],8.70
protamine,Inhibition of [125I]-Angiopep-2 uptake into RBE4 cells,RBE4 cells,79%
poly-L-lysine,Inhibition of [125I]-Angiopep-2 uptake into RBE4 cells,RBE4 cells,69%
α2-macroglobulin: LRP-1 ligand,pKd,LRP-1,~8.70
"RAP: receptor-associated protein, an LRP ligand",pKd,LRP-1,~8.70
TFFYGGSRGRRNNFRTEEY [Angiopep-7],In vitro BBB transcytosis,[3],did not exhibit in vitro transcytosis
poly-L-glutamine,Inhibition of [125I]-Angiopep-2 uptake into RBE4 cells,RBE4 cells,unaffected

# — paper PMC3822732 (Journal of Cellular and Molecular Medicine, 2009)
